Test results taken from ChEMBL document CHEMBL4152216, “Syntheses and anti-pancreatic cancer activities of rakicidin A analogues” (Eur J Med Chem, 2018).
pIC50: −log10 of the molar value.

How the values were obtained:
[1] = test system: PANC-1; assay: Cytotoxicity against human PANC1 cells after 72 hrs under normoxic condition by MTT assay; format: functional, cell-based; settings: PANC-1, 72 h
Summary of the method: (§1)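 PANC-1, PATU8988T and ASPC-1 cells were grown in DMEM with 10% FBS at 37 °C and 5% CO2, then seeded at 4000 cells/well. Compounds were added at various concentrations after 6 h. Normoxic plates stayed at 37 °C, 5% CO2. Hypoxic plates went into a chamber purged 10 min with 5% CO2/1% O2/94% N2, sealed, at 37 °C. After 72 h, MTT was added for 4 h, formazan dissolved in DMSO and read at 570 nm. IC50 is the mean ± SD of three independent experiments.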

[2] = test system: PaTu 8988t; assay: Selectivity index, ratio of IC50 against human PA-TU-8988T cells under normoxic condition to IC50 for human PA-TU-8988T cells under hypoxic condition; format: functional
Summary of the method: (§2)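 Hypoxic selectivity index is IC50 (normoxia)/IC50 (hypoxia). Both IC50s come from the 72 h MTT assay in the same cell line, run under normoxia (37 °C, 5% CO2) or a sealed 1% O2/5% CO2/94% N2 chamber, each the mean of three independent experiments.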

[3] = test system: ASPC1; assay: Selectivity index, ratio of IC50 against human Aspc-1 cells under normoxic condition to IC50 for human Aspc-1 cells under hypoxic condition; format: functional; summary of the method: as §2
[4] = test system: PaTu 8988t; assay: Cytotoxicity against human PA-TU-8988T cells after 72 hrs under normoxic condition by MTT assay; format: functional, cell-based; summary of the method: as §1
[5] = test system: PANC-1; assay: Selectivity index, ratio of IC50 against human PANC1 cells under normoxic condition to IC50 for human PANC1 cells under hypoxic condition; format: functional; summary of the method: as §2
[6] = test system: PANC-1; assay: Cytotoxicity against human PANC1 cells after 72 hrs under hypoxic condition by MTT assay; format: functional, cell-based; settings: PANC-1, 72 h; summary of the method: as §1
[7] = test system: PaTu 8988t; assay: Cytotoxicity against human PA-TU-8988T cells after 72 hrs under hypoxic condition by MTT assay; format: functional, cell-based; summary of the method: as §1
[8] = test system: ASPC1; assay: Cytotoxicity against human Aspc-1 cells after 72 hrs under normoxic condition by MTT assay; format: functional, cell-based; settings: ASPC1, 72 h; summary of the method: as §1
[9] = test system: ASPC1; assay: Cytotoxicity against human Aspc-1 cells after 72 hrs under hypoxic condition by MTT assay; format: functional, cell-based; settings: ASPC1, 72 h; summary of the method: as §1
[10] = test system: PANC-1; assay: Inhibition of cancer stem cell population of human PANC1 cells assessed as CD24+/CD44+/ESA+ cell population level at 0.15 uM after 48 hrs by flow cytometric analysis (reference value: 1.7%); format: functional; design: scale not given: the % may be the effect or the level left

| SMILES | pIC50 [1] | Ratio IC50 [2] | Ratio IC50 [3] | pIC50 [4] | Ratio IC50 [5] | pIC50 [6] | pIC50 [7] | pIC50 [8] | pIC50 [9] | Activity [10] [%] |
| --- | --- | --- | --- | --- | --- | --- | --- | --- | --- | --- |
| C=C1/C=C/C(=O)N(C)C(C)C(=O)N[C@@H]([C@H](O)C(=O)OC)C(=O)O[C@@H]([C@H](C)CCCCCCCCCCCC(C)C)[C@H](C)C(=O)N1 (single isomer, unassigned; 1d) | 6.18 | 2.86 | 7.87 | 5.96 | 8.34 | 7.10 | 6.42 | 5.49 | 6.40 | – |
| C=C1/C=C/C(=O)N(C)CC(=O)N[C@@H](CC(=O)OC)C(=O)O[C@@H]([C@H](C)CCCCCCCCCCCCCC)[C@H](C)C(=O)N1 | 6.92 | 1.87 | 2.8 | 6.19 | 1.98 | 7.24 | 6.47 | 6.01 | 6.46 | 0.7 |
| C=C1/C=C/C(=O)N(C)CC(=O)N[C@@H](C(C)C)C(=O)O[C@@H]([C@H](C)CCCCCCCCCCCCCC)[C@H](C)C(=O)N1 | 6.00 | – | – | – | 3 | 6.46 | – | – | – | – |
| C=C1/C=C/C(=O)N(C)CC(=O)N[C@@H](CCC(=O)OC)C(=O)O[C@@H]([C@H](C)CCCCCCCCCCCCCC)[C@H](C)C(=O)N1 | 5.96 | – | – | – | 3.54 | 6.52 | – | – | – | – |
| C=C1/C=C/C(=O)N(C)CC(=O)N[C@@H](CC(=O)OC)C(=O)O[C@@H]([C@H](C)CCCCCCCCCCCC(C)C)[C@H](C)C(=O)N1 | 6.96 | 5.03 | 0.59 | 6.44 | 2.36 | 7.32 | 7.14 | 6.44 | 6.22 | 1.2 |
| C=C1/C=C/C(=O)N(C)CC(=O)N[C@@H]([C@H](O)C(=O)OCC)C(=O)O[C@@H]([C@H](C)CCCCCCCCCCCC(C)C)[C@H](C)C(=O)N1 | 6.80 | 3.25 | 2.64 | 6.42 | 2.33 | 7.17 | 6.92 | 6.32 | 6.74 | – |
| CCCCCCCCCCCCCC[C@@H](C)[C@@H]1OC(=O)[C@H](CC(=O)NC2CC2)NC(=O)CN(C)C(=O)/C=C/C(CO[Si](c2ccccc2)(c2ccccc2)C(C)(C)C)NC(=O)[C@H]1C (stereo partly drawn) | < 5.00 | – | – | – | – | < 5.00 | – | – | – | – |
| C=C1/C=C/C(=O)N(C)C(C)C(=O)N[C@@H]([C@H](O)C(=O)OC)C(=O)O[C@@H]([C@H](C)CCCCCCCCCCCC(C)C)[C@H](C)C(=O)N1 (single isomer, unassigned; 1c) | 6.39 | 2.79 | 5.71 | 6.27 | 9.53 | 7.37 | 6.70 | 5.92 | 6.70 | – |
| C=C1/C=C/C(=O)N(C)CC(=O)N[C@@H](C)C(=O)O[C@@H]([C@H](C)CCCCCCCCCCCCCC)[C@H](C)C(=O)N1 | 5.96 | – | – | – | 4.04 | 6.57 | – | – | – | – |
| COC(=O)C[C@@H]1NC(=O)CN(C)C(=O)/C=C/CNC(=O)[C@@H](C)[C@H]([C@H](C)CCCCCCCCCCCC(C)C)OC1=O | 4.68 | – | – | – | 0.76 | 4.55 | – | – | – | – |
| CCCCCCCCCCCCCC[C@@H](C)[C@@H]1OC(=O)[C@H](CC(=O)NC2CC2)NC(=O)CN(C)C(=O)/C=C/[C@H](CO)NC(=O)[C@H]1C | < 5.00 | – | – | – | – | < 5.00 | – | – | – | – |
